Test results from ChEMBL document CHEMBL1152233, “The identification of pyrazolo[1,5-a]pyridines as potent p38 kinase inhibitors” (Bioorg Med Chem Lett, 2008).

Experiments:
[1] = molecular target: Mitogen-activated protein kinase 14 (Homo sapiens, UniProt Q16539); experiment: Inhibition of GST-fused p38alpha expressed in Escherichia coli
How it was run: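 GST-tagged p38 and MEK6 at the N-terminus, purified from E. coli. Reaction ran 60 min at rt, was EDTA-quenched, and was read with streptavidin SPA beads. IC50 was fitted from % inhibition against ±EDTA controls. Values are means of >2 experiments.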

[2] = Metabolic stability in rat liver S9 microsomal fraction assessed as parent compound turnover after 30 mins; format: ADME, subcellular; settings: read-out: Stability
How it was run: (§1)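 Test compound was incubated with liver S9 fraction (5 mg protein/mL) for 30 min. Read-out is % turnover of parent compound. Values are means of ≥2 incubations.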

[3] = Metabolic stability in dog liver S9 microsomal fraction assessed as parent compound turnover after 30 mins; format: ADME, subcellular, Canis lupus familiaris; settings: read-out: Stability; how it was run: as §1
[4] = Volume of distribution at steady state in Beagle dog at 1 mg/kg, iv; format: ADME, organism-based, Canis lupus familiaris; design: dose 1 mg/kg, route intravenous; settings: in vivo, read-out: Vdss
[5] = AUC in Beagle dog at 1 mg/kg, iv; format: ADME, organism-based, Canis lupus familiaris; design: dose 1 mg/kg, route intravenous; settings: plasma
[6] = Clearance in Beagle dog at 1 mg/kg, iv; format: ADME, organism-based, Canis lupus familiaris; design: dose 1 mg/kg, route intravenous; settings: in vivo
[7] = AUC in Lewis rat at 1 mg/kg, iv; format: ADME, organism-based; design: dose 1 mg/kg, route intravenous; settings: plasma
[8] = Bioavailability in Lewis rat at 1 mg/kg, iv; format: ADME, organism-based; settings: in vivo
[9] = Half life in Lewis rat at 1 mg/kg, iv; format: ADME, organism-based; design: dose 1 mg/kg, route intravenous; settings: in vivo
[10] = Volume of distribution at steady state in Lewis rat at 1 mg/kg, iv; format: ADME, organism-based; design: dose 1 mg/kg, route intravenous; settings: in vivo, read-out: Vdss
[11] = Half life in Beagle dog at 1 mg/kg, iv; format: ADME, organism-based, Canis lupus familiaris; design: dose 1 mg/kg, route intravenous; settings: in vivo
[12] = Bioavailability in Beagle dog at 1 mg/kg, iv; format: ADME, organism-based, Canis lupus familiaris; settings: in vivo
[13] = Clearance in Lewis rat at 1 mg/kg, iv; format: ADME, organism-based; design: dose 1 mg/kg, route intravenous; settings: in vivo
Angiopoietin-1 receptor = Angiopoietin-1 receptor (Homo sapiens, UniProt Q02763); experiment: Inhibition of TIE2
Chain of Angiopoietin-1 receptor (Q02763 whole entry): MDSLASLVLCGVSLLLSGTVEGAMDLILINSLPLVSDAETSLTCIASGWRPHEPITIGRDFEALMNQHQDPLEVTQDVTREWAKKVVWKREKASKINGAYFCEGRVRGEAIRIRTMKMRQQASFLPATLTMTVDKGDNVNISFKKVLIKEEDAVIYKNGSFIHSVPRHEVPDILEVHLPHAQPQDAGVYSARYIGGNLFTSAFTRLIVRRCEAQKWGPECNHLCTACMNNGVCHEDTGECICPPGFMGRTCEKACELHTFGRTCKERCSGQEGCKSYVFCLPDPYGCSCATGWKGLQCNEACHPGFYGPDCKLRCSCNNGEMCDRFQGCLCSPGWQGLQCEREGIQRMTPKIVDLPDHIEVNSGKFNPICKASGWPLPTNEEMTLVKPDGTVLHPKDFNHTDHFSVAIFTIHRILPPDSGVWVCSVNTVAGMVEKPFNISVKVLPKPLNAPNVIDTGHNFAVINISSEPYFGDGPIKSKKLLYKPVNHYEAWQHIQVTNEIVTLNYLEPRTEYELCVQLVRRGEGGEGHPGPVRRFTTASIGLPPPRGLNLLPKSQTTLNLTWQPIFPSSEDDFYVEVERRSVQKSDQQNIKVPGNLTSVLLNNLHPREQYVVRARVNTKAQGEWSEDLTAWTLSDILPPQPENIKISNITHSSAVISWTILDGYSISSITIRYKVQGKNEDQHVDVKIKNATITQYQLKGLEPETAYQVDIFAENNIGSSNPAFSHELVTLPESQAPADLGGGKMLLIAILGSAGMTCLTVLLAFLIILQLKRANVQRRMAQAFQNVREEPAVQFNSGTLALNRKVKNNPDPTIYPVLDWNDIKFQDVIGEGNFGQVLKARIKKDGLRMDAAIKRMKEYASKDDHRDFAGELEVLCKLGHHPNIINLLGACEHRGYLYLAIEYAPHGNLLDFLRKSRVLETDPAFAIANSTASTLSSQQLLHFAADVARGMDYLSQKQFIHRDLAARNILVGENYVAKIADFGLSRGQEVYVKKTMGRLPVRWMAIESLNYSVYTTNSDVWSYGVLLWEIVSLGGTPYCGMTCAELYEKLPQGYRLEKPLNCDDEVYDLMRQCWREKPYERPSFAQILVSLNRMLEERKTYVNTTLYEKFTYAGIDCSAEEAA

[14] = Clearance in Lewis rat at 5 mg/kg, iv; format: ADME, organism-based; design: dose 5 mg/kg, route intravenous; settings: in vivo
[15] = molecular target: Macrophage colony-stimulating factor 1 receptor (Homo sapiens, UniProt P07333); experiment: Inhibition of C-FMS
Chain of Macrophage colony-stimulating factor 1 receptor (P07333 whole entry): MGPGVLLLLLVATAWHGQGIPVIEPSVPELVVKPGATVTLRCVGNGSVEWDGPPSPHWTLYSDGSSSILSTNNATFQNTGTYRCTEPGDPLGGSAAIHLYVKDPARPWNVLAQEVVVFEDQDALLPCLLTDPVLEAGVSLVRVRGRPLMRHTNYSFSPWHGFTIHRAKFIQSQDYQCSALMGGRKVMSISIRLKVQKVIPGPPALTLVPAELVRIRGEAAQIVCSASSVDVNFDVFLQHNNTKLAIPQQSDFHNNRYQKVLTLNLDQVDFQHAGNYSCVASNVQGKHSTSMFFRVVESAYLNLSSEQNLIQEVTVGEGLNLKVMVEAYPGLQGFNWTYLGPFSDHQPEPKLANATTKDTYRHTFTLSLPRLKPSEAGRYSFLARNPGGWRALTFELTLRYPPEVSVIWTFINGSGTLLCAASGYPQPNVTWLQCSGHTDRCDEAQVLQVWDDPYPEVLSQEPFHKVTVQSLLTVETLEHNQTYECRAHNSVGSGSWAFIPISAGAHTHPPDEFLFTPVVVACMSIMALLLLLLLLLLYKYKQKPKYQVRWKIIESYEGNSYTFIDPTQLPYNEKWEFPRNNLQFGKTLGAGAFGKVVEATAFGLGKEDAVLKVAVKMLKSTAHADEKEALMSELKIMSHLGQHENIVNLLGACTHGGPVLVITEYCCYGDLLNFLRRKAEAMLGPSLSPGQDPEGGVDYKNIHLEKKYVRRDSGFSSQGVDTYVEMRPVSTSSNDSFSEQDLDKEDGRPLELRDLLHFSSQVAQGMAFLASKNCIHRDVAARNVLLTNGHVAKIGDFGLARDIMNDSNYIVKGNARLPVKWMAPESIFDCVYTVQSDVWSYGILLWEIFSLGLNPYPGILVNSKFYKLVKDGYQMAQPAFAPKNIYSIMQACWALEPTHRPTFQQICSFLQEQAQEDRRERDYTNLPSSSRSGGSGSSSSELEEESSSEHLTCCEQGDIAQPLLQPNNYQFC

Mus musculus = experiment: Inhibition of LPS-induced TNF production in mouse at 30 mg/kg, po; format: functional
[16] = molecular target: Vascular endothelial growth factor receptor 2 (Homo sapiens, UniProt P35968); experiment: Inhibition of VEGFR2
Chain of Vascular endothelial growth factor receptor 2 (P35968 whole entry): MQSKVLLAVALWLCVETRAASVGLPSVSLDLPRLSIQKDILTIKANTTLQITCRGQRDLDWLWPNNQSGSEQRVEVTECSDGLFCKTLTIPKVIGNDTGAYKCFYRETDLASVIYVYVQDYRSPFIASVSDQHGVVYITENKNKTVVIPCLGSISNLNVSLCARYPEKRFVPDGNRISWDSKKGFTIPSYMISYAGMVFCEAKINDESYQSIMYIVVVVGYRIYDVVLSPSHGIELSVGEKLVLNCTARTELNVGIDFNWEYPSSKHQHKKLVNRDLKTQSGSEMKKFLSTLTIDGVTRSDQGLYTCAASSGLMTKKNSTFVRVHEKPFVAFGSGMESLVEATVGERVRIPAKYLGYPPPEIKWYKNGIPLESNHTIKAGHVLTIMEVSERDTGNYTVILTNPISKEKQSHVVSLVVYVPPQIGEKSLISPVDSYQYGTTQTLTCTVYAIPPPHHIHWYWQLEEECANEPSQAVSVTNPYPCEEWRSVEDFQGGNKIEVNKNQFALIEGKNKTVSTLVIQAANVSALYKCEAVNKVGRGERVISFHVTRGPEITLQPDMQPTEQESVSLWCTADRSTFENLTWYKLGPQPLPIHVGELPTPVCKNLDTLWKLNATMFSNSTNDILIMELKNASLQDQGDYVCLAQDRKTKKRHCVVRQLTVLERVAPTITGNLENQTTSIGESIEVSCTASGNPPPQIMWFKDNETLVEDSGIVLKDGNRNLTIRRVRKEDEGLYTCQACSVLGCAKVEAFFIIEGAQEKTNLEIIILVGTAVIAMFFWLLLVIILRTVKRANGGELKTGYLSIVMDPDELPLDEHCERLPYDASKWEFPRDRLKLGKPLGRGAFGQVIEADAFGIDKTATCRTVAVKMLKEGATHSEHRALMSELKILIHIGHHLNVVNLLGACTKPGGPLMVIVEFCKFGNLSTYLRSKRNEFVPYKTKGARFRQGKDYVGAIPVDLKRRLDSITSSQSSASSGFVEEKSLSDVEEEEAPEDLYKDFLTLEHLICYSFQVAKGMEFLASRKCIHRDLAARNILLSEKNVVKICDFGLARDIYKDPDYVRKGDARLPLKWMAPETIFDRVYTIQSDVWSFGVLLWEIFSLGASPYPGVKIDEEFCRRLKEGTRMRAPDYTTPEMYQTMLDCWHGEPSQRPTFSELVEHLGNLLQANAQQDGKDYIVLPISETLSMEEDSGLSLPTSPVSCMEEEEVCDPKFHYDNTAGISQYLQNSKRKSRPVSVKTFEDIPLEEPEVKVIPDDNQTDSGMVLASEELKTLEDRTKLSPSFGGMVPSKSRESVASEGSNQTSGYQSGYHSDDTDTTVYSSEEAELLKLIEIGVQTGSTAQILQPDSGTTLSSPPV

[17] = Bioavailability in Lewis rat at 5 mg/kg, iv; format: ADME, organism-based; settings: in vivo
[18] = molecular target: Receptor tyrosine-protein kinase erbB-2 (Homo sapiens, UniProt P04626); experiment: Inhibition of ERBB2
[19] = molecular target: [Pyruvate dehydrogenase (acetyl-transferring)] kinase isozyme 4, mitochondrial (Homo sapiens, UniProt Q16654); experiment: Inhibition of PDHK4
Chain of [Pyruvate dehydrogenase (acetyl-transferring)] kinase isozyme 4, mitochondrial (Q16654 whole entry): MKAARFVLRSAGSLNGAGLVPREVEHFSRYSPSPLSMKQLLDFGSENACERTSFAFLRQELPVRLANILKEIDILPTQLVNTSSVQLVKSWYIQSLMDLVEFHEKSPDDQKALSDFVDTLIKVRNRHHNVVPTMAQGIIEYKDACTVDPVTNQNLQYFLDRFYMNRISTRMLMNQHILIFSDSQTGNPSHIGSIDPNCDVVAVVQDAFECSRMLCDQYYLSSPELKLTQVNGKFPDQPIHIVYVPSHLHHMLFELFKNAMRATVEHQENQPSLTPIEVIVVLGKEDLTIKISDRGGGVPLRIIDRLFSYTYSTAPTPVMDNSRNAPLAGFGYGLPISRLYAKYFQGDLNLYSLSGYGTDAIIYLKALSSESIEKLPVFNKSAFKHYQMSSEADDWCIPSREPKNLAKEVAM

[20] = molecular target: RAC-gamma serine/threonine-protein kinase (Homo sapiens, UniProt Q9Y243); experiment: Inhibition of AKT3
Chain of RAC-gamma serine/threonine-protein kinase (Q9Y243 whole entry): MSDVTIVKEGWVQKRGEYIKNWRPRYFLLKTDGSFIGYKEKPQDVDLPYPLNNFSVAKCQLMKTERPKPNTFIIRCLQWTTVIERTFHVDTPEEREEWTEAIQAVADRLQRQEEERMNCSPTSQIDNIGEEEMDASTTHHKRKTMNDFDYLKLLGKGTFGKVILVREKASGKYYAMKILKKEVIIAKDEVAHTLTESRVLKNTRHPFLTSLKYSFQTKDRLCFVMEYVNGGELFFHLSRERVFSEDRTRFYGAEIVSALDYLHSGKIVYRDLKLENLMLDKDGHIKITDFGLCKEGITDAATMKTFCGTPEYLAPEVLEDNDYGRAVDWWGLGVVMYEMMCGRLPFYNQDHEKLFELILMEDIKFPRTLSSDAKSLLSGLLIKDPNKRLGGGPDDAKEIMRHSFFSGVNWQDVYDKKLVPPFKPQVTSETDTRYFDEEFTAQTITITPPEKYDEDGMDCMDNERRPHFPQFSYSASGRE

[21] = molecular target: Glycogen synthase kinase-3 beta (Homo sapiens, UniProt P49841); experiment: Inhibition of GSK3-beta
[22] = AUC in Lewis rat at 5 mg/kg, iv; format: ADME, organism-based; design: dose 5 mg/kg, route intravenous; settings: plasma
[23] = molecular target: Receptor tyrosine-protein kinase erbB-4 (Homo sapiens, UniProt Q15303); experiment: Inhibition of ERBB4
[24] = Half life in Lewis rat at 5 mg/kg, iv; format: ADME, organism-based; design: dose 5 mg/kg, route intravenous; settings: in vivo
[25] = molecular target: Cyclin-dependent kinase 2 (Homo sapiens, UniProt P24941); experiment: Inhibition of CDK2/CyclinA
PBMC = experiment: Inhibition of LPS-induced TNF release in human PBMC; format: functional, cell-based
[26] = Volume of distribution at steady state in Lewis rat at 5 mg/kg, iv; format: ADME, organism-based; design: dose 5 mg/kg, route intravenous; settings: in vivo, read-out: Vdss

Chain of Mitogen-activated protein kinase 14 (Q16539 whole entry, the tested form may be a part): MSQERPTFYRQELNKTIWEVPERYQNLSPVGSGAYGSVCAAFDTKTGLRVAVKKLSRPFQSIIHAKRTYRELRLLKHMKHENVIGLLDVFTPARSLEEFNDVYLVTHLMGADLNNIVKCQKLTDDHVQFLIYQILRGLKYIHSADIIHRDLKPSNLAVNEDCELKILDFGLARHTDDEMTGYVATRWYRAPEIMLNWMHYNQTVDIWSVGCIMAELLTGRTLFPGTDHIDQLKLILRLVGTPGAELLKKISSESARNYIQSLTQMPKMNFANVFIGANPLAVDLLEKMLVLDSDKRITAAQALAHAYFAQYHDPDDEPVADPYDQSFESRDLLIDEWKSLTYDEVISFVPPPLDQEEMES

CCOc1cccc2c(-c3ccncc3)c(-c3ccc(F)cc3)nn12
IC50 [1]: 50 nM

Fc1ccc(-c2nn3c(Cl)cccc3c2-c2ccncc2)cc1
metabolised at 0.5 h [2]: 37%
IC50 [1]: 150 nM
metabolised at 0.5 h [3]: 84%

Fc1ccc(-c2nn3cc(F)ccc3c2-c2ccncc2)cc1
metabolised at 0.5 h [2]: 1%
IC50 [1]: 160 nM
metabolised at 0.5 h [3]: 23%

Fc1ccc(-c2nn3c(OCC(F)(F)F)cccc3c2-c2ccncc2)cc1
Vd [4]: 8.2 L/kg
AUC [5]: 1500 ng·h/mL
clearance [6]: 17 mL/min/kg
AUC [7]: 500 ng·h/mL
bioavailability [8]: 72%
half-life [9]: 2.1 h
Vd [10]: 5.4 L/kg
half-life [11]: 6.5 h
metabolised at 0.5 h [2]: 0%
bioavailability [12]: 32%
clearance [13]: 40 mL/min/kg
IC50 [1]: 70 nM
metabolised at 0.5 h [3]: 0%

Fc1ccc(-c2nn3cccc(F)c3c2-c2ccncc2)cc1
metabolised at 0.5 h [2]: 21%
IC50 [1]: 240 nM
metabolised at 0.5 h [3]: 39%

Fc1ccc(-c2nn3c(OC4CCCC4)cccc3c2-c2ccncc2)cc1
metabolised at 0.5 h [2]: 8%
IC50 [1]: 170 nM
metabolised at 0.5 h [3]: 18%

Fc1ccc(-c2nn3cc(Cl)ccc3c2-c2ccncc2)cc1
IC50 [1]: 150 nM

Cc1ccc2c(-c3ccncc3)c(-c3ccc(F)cc3)nn2c1
metabolised at 0.5 h [2]: 99%
IC50 [1]: 150 nM
metabolised at 0.5 h [3]: 81%

Fc1ccc(-c2nn3ccccc3c2-c2ccncc2)cc1 [GW434756X]
Vd [4]: 3.8 L/kg
AUC [5]: 500 ng·h/mL
clearance [6]: 34 mL/min/kg
IC50 (Angiopoietin-1 receptor): > 10000 nM
clearance [14]: 49 mL/min/kg
IC50 [15]: > 10000 nM
inhibition in vivo at 30 mg/kg (Mus musculus): 65%
IC50 [16]: > 10000 nM
bioavailability [17]: 50%
IC50 [18]: > 10000 nM
half-life [11]: 1.9 h
metabolised at 0.5 h [2]: 27%
IC50 [19]: > 10000 nM
IC50 [20]: > 10000 nM
IC50 [21]: 2200 nM
bioavailability [12]: 18%
AUC [22]: 1700 ng·h/mL
IC50 [23]: > 10000 nM
IC50 [1]: 120 nM
half-life [24]: 1.2 h
IC50 [25]: > 10000 nM
metabolised at 0.5 h [3]: 81%
IC50 (PBMC): 300 nM
Vd [26]: 3.2 L/kg

N#Cc1ccc2c(-c3ccncc3)c(-c3ccc(F)cc3)nn2c1
IC50 [1]: 140 nM

Cc1ccn2nc(-c3ccc(F)cc3)c(-c3ccncc3)c2c1
AUC [7]: 200 ng·h/mL
half-life [9]: 1.2 h
Vd [10]: 2 L/kg
metabolised at 0.5 h [2]: 60%
clearance [13]: 83 mL/min/kg
IC50 [1]: 160 nM

Cc1cccc2c(-c3ccncc3)c(-c3ccc(F)cc3)nn12
metabolised at 0.5 h [2]: 43%
IC50 [1]: 150 nM
metabolised at 0.5 h [3]: 93%

Cc1cccn2nc(-c3ccc(F)cc3)c(-c3ccncc3)c12
IC50 [1]: 280 nM

Fc1ccc(-c2nn3cc(C(F)(F)F)ccc3c2-c2ccncc2)cc1
AUC [7]: 500 ng·h/mL
bioavailability [8]: 84%
half-life [9]: 2.5 h
Vd [10]: 5.4 L/kg
metabolised at 0.5 h [2]: 0%
clearance [13]: 34 mL/min/kg
IC50 [1]: 200 nM
metabolised at 0.5 h [3]: 0%
